Here are results for five compounds from publication PMC9477609 (Journal of Molecular Liquids, 2022).

In general, log P refers to a log measure of how a compound divides between an organic and an aqueous phase. As a reminder, the solubility is the concentration that dissolves in the medium under given conditions. Low readings indicate little dissolved substance, high ones much dissolved substance. What is called aqueous solubility is how much of the substance goes into solution per volume.

≈ marks a conversion by molar mass, not a printed value.

Data set [1] can be described thus: water solubility of neat and equilibrated powders. The data set is classed as physicochemical. As to conditions: for water solubility: neat and solvent-equilibrated dry powders.
For data set [2] the following is noted: cited from earlier work.
Data set [3] is described as follows: apparent thermodynamic analysis: dissolution Gibbs free energy. The data set is classed as physicochemical. In a few lines:
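Excess solid was added to the pure solvent, vortexed and sonicated, then shaken for 24 h at 300 rpm at each temperature from 298.15 to 323.15 K. Samples were centrifuged for 20 min at 8000 rpm and 25 °C. Supernatant was diluted in MeOH/water 8:2 and read by absorbance at 330 nm against a 5–35 µg/mL calibration. Mole fraction solubility was the mean of triplicates. Dissolution thermodynamics came from Van't Hoff analysis.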

Data set [4] concerns snails. As to conditions: cited from earlier work.
Data set [5] deals with MDA-MB-231. As to conditions: human breast cancer cell lines (MDA-MB-231) ref 5; cited from earlier work.
The subject of data set [6] is MCF-7. The note with it: read-out: cell proliferation inhibitor IC50; MCF-7 ref 5; cited from earlier work.
Data set [7] concerns parasitic proliferation. The note with it: cited from earlier work.
The subject of data set [8] is hepatitis C virus. As to conditions: cited from earlier work.
For data set [9] the following is noted: in water, PBS (pH 7.4), SGF and SIF; no reference given; cited from earlier work.

As for `O=C(Nc1ccc([N+](=O)[O-])cc1Cl)c1cc(Cl)ccc1O` [NCL-DMSO], the water solubility in data set [1] was determined as 18.082 ± 0.045 µg/mL (≈ 55.3 µM).

The compound `O=C(Nc1ccc([N+](=O)[O-])cc1Cl)c1cc(Cl)ccc1O` [NCL-MeOH] gave a water solubility in data set [1] of 16.261 ± 0.082 µg/mL (≈ 49.7 µM).

In the case of `C[S+](C)[O-]` [dimethyl sulfoxide], in data set [2], the “log P” value is −1.35.

Consider `CO` [methanol], for which, in data set [2], the “log P” value is listed as −0.69.

With `O=C(Nc1ccc([N+](=O)[O-])cc1Cl)c1cc(Cl)ccc1O` [niclosamide, N-(2′-chloro-4′-nitrophenyl)-5-chlorosalicylamide], the “ΔdisG, dissolution Gibbs free energy” value in data set [3] (1-butanol, 298.15 K) is -0.48423 kcal/mol; in data set [3] (1-butanol, 303.15 K) it was -0.48341 kcal/mol; in data set [3] (1-butanol, 308.15 K) it was -0.48255 kcal/mol; in data set [3] (1-butanol, 313.15 K) it was -0.48176 kcal/mol; in data set [3] (1-butanol, 318.15 K), -0.48088 kcal/mol; in data set [3] (1-butanol, 323.15 K), -0.48009 kcal/mol. In addition, the “ΔdisG, dissolution Gibbs free energy” value is -0.09434 kcal/mol in data set [3] (2-propanol, 298.15 K); -0.09015 kcal/mol in data set [3] (2-propanol, 303.15 K); -0.08597 kcal/mol in data set [3] (2-propanol, 308.15 K); -0.08179 kcal/mol in data set [3] (2-propanol, 313.15 K); -0.07763 kcal/mol in data set [3] (2-propanol, 318.15 K); -0.07345 kcal/mol in data set [3] (2-propanol, 323.15 K). Also, the “ΔdisG, dissolution Gibbs free energy” value in [3] (DMSO, 298.15 K) was 0.1837 kcal/mol; in [3] (DMSO, 303.15 K), 0.1905 kcal/mol; in data set [3] (DMSO, 308.15 K), 0.1973 kcal/mol; in [3] (DMSO, 313.15 K), 0.2041 kcal/mol; in [3] (DMSO, 318.15 K), 0.2109 kcal/mol; in data set [3] (DMSO, 323.15 K) it was 0.2177 kcal/mol. The “ΔdisG, dissolution Gibbs free energy” value in [3] (Ethanol, 298.15 K) amounted to 0.3086 kcal/mol; in data set [3] (Ethanol, 303.15 K), 0.31637 kcal/mol; in [3] (Ethanol, 308.15 K), 0.32414 kcal/mol; in [3] (Ethanol, 313.15 K), 0.33191 kcal/mol; in data set [3] (Ethanol, 318.15 K), 0.33967 kcal/mol; in [3] (Ethanol, 323.15 K), 0.34744 kcal/mol. In addition, the “ΔdisG, dissolution Gibbs free energy” value is 1.3769 kcal/mol in data set [3] (Methanol, 298.15 K); 1.3941 kcal/mol in [3] (Methanol, 303.15 K); 1.4113 kcal/mol in data set [3] (Methanol, 308.15 K); 1.4285 kcal/mol in [3] (Methanol, 313.15 K); 1.4457 kcal/mol in [3] (Methanol, 318.15 K); 1.463 kcal/mol in [3] (Methanol, 323.15 K). Also, the “ΔdisG, dissolution Gibbs free energy” value is -0.1837 kcal/mol in [3] (PEG-200, 298.15 K); -0.1807 kcal/mol in data set [3] (PEG-200, 303.15 K); -0.1777 kcal/mol in [3] (PEG-200, 308.15 K); -0.1747 kcal/mol in data set [3] (PEG-200, 313.15 K); -0.1717 kcal/mol in [3] (PEG-200, 318.15 K); -0.1687 kcal/mol in data set [3] (PEG-200, 323.15 K). For the same compound, the “ΔdisG, dissolution Gibbs free energy” value in [3] (PEG-400, 298.15 K) was -0.50012 kcal/mol; in data set [3] (PEG-400, 303.15 K) it was -0.50024 kcal/mol; in data set [3] (PEG-400, 308.15 K) it was -0.50038 kcal/mol; in [3] (PEG-400, 313.15 K) it was -0.50048 kcal/mol; in [3] (PEG-400, 318.15 K), -0.50067 kcal/mol; in data set [3] (PEG-400, 323.15 K), -0.50079 kcal/mol. In addition, the “ΔdisG, dissolution Gibbs free energy” value turned out to be 0.1407 kcal/mol in data set [3] (Water, 298.15 K); 0.1507 kcal/mol in data set [3] (Water, 303.15 K); 0.1608 kcal/mol in data set [3] (Water, 308.15 K); 0.1709 kcal/mol in data set [3] (Water, 313.15 K); 0.181 kcal/mol in [3] (Water, 318.15 K); 0.1911 kcal/mol in data set [3] (Water, 323.15 K). The compound further yielded a solubility in data set [1] (water) of 20.76 ± 0.099 µg/mL (≈ 63.5 µM). Moreover, in data set [4], the “lethal concentration in snails” value is 0.3 mg/L. In addition, the “apoptosis inducer, concentration” value in data set [5] is 1–10 µM/L. Also, the IC50 in data set [6] is 1.06 µM. The “parasitic proliferation inhibitor MIC50” value in data set [7] is 200–250 nM/L. In [8], the “hepatitis C virus replication inhibitor” value is given as 0.16 µM/L. Further, the aqueous solubility in [9] is 6 to 20 µg/mL.
